Compound activity deposited in PubChem BioAssay by several laboratories.
NS3 helicase inh: blocks Hepatitis C virus NS3 helicase unwinding | 290,000 tested, 0.56% active | NS3 helicase DNA unwinding, Cy5 molecular beacon fluorescence | inhibition, % at 10.9 µM | AID 1800;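 active means inhibition above the mean of all tested compounds plus 3 SD, set per campaign, cut at about 35% in these data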;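 further: 0% = DMSO wells and 100% = thioflavine S control wells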
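Measured by: Cy5 fluorescence, 0 and 60 min reads / Assay system: NS3 helicase fragment of HCV / Control set: low DMSO, high thioflavine S at 110 µM / Times: 1 h reaction at 25 °C, ATP-initiated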
MBD2 DNA inh: inhibitors of human MBD2 binding to methylated oligonucleotide; TR-FRET; inhibition, % at 4.4 µM; 370,000 tested, 0.31% active; AID 686964; in the data active means inhibition above about 13%
UHRF1 binding: UHRF1 methyl-DNA binding inhibition; Q96T88; UHRF1 binding to methylated oligo, TR-FRET; inhibition, % at 4.4 µM; 370,000 tested, 0.75% active; AID 687016; in the data active means inhibition above about 21%;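 further: UHRF1 SRA domain binding a hemimethylated CpG hairpin DNA probe; 0% = median of test compound wells and 100% = reference inhibitor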
SUMO1-SIM PPI: modulators of human SUMO1-mediated protein-protein interactions; inhibition, % at 20 µM; 360,000 tested, 0.33% active; P63165; SUMO1 binding to a labelled peptide, TR-FRET, 1 h; in the data active means inhibition above about 37%
Pemphigus Ab inh: human desmoglein-3 autoantibody binding inhibition; P32926; DSG3-coupled beads, scFv-anti-DSG3-GFP binding, flow cytometry; active compounds read low; binding (percent of control), % at 10 µM; 310,000 tested, 0.48% active;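 active means binding more than 3 SD below its plate's average and above zero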;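 further: hits lower antibody fragment binding to DSG3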
Target sequence (P32926 whole entry, looked up, the tested form may be a part): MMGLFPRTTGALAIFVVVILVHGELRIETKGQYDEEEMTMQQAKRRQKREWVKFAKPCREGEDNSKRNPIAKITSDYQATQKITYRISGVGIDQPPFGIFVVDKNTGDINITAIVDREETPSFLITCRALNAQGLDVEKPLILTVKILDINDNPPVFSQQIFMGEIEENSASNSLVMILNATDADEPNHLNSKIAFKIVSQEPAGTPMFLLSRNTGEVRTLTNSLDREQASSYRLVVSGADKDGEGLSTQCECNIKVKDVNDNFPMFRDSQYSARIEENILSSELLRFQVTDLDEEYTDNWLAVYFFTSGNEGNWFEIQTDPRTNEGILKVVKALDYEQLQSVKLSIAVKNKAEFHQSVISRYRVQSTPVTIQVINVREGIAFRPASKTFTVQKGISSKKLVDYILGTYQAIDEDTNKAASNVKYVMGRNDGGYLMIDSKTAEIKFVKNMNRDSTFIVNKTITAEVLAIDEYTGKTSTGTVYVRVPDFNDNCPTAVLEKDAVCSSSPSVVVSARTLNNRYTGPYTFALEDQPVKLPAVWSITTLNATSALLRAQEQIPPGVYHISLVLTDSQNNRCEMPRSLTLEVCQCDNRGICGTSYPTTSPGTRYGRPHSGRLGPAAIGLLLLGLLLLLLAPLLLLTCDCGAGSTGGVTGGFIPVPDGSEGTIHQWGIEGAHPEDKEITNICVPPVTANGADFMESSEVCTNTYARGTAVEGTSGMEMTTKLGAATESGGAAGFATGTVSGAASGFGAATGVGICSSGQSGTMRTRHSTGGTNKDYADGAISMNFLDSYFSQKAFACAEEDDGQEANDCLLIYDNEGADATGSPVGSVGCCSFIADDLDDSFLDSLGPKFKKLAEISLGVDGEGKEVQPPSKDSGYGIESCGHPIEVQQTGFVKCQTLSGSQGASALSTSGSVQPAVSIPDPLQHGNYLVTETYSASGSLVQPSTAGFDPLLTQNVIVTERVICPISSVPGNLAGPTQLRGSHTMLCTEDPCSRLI
DNMT1 inh: inhibitors of human DNMT1. inhibition (reported as % activation of signal), % at 10 µM. P26358. 360,000 tested, 0.83% active. DNMT1 molecular beacon, Hinp1I cleavage, fluorescence. AID 588458; in the data active means inhibition above about 50%
DNMT1 confirm: confirmation of human DNMT1 inhibitors; shares compounds with DNMT1 inh; inhibition, % at 10 µM; 2,300 tested, 8% active; AID 602385; DNMT1 molecular beacon HinP1I cleavage, fluorescence;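 active means average inhibition of at least 30% in the single-concentration confirmation test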
Beacon interf: beacon fluorescence artifact counter-screen | shares compounds with DNMT1 inh | AID 602387 | activation (fluorescence interference), % at 10 µM | 2,300 tested, 1% active | DNMT1 molecular beacon spectral interference counterscreen, fluorescence 485/520;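 active means activation of at least 30% at 10 µM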;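 further: DNMT1 catalytic domain with a HinP1I cleavage step and a FAM/dabcyl DNA beacon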
Active calls of the source: *; / = no result given. In the library only some 2.5% were active in any assay of this set; here they are far more common.

SMILES	NS3 helicase inh	MBD2 DNA inh	UHRF1 binding	SUMO1-SIM PPI	Pemphigus Ab inh	DNMT1 inh	DNMT1 confirm	Beacon interf
CCCCCn1c(N)c(-c2nc3ccccc3o2)c2c([N+](=O)[O-])nn(C)c(=O)c21	6	1	0	4	94	92*	0	0
COc1ccc(-c2ccc3c(c2)S(=O)(=O)c2cccc(C(=O)NC4CC4)c2C3=O)cc1OC	/	1	-1	-19	95	0	/	/
O=C1CC(c2ccco2)Sc2nc3ccccc3n21 (stereo not drawn)	2	0	4	11	96	56*	5	5
CC1=C(C(=O)Nc2ccccc2)C(c2ccc(C)cc2)N=C(Nc2nc3ccccc3o2)N1 (stereo not drawn)	1	2	-1	-5	/	38	/	/
CC(C)[C@H](NC(=O)[C@H](Cc1ccccc1)n1c(=O)[nH]c2ccccc2c1=O)C(=O)N1CCC[C@@H]1C(=O)O	4	5	0	3	/	82*	-1	2
Cc1cc2nc3c(=O)n(C4CCCCC4)c(=O)[nH]c3nc2cc1N	33	1	-14	-11	100	58*	64*	34*
CCc1nc(CN2CCN(c3ccc(C(F)(F)F)cn3)CC2)c(C)[nH]1	-12	2	3	1	112	-2	/	/
CC(C)C[C@@]12C(=O)N(c3cccc(Cl)c3)C(=O)N1[C@H](c1ccc(F)cc1)[C@@H]1C(=O)N(C3CCCCC3)C(=O)[C@@H]12	/	4	0	12	105	-4	/	/
O=C(Cc1ccccc1)Nc1ccc2c(c1)CCC2	2	2	1	1	104	1	/	/
CC(C)[C@H](NC(=O)[C@H](Cc1ccccc1)n1c(=O)[nH]c2ccccc2c1=O)C(=O)N1CCC[C@H]1C(=O)O	-6	-3	1	0	104	2	/	/
COc1ccc2[nH]cc(CCNC(=O)Cc3c(F)cccc3Cl)c2c1	3	3	3	4	110	72*	3	8
COc1ccc(C(=O)NCc2cccnc2)cc1C(=O)NCc1cccnc1	/	5	-1	-4	103	0	/	/
COc1ccc(N2CCN(S(=O)(=O)CCNC(=O)COc3ccccc3)CC2)cc1	/	-4	1	-3	109	-3	/	/
Cc1ccc(NC(=O)CSc2nc3ccccc3c3nc4ccccc4n23)cc1	-2	3	3	2	105	52*	2	-6
Cc1cc(NC(=O)c2ccc(C)o2)no1	11	5	2	-3	/	3	/	/
O=C1NC(c2cccs2)Nc2ccccc21 (stereo not drawn)	-3	4	0	-5	102	64*	2	0
CSc1ncccc1C(=O)N1CCCC(C(=O)c2ccc3ccccc3c2)C1 (stereo not drawn)	14	5	11	-11	107	0	/	/
Cc1ccc(SCC(=O)NC(=O)c2ccc(S(=O)(=O)N(C)C)cc2)cc1C	-1	-4	0	1	103	0	/	/
C=C(C)[C@@H]1CC[C@]2(C(=O)O)CC[C@]3(C)C(CCC4[C@@]5(C)CC[C@H](O)C(C)(C)C5CC[C@]43C)C12 (stereo partly drawn)	14	1	1	3	97	60*	-1	-16
Cc1ccccc1NC(=O)C(C)Sc1nnc(CN2CCCC2)n1Cc1ccccc1 (stereo not drawn)	/	3	-1	-5	106	0	/	/
O=C(CSc1ccccn1)Nc1ccc2c(c1)C(=O)c1ccccc1C2=O	13	-5	-4	35	89	87*	13	-6
O=c1nc(Nc2ccc(Br)cc2)sc2ccc([N+](=O)[O-])cc12	9	-3	12	-54	91	54*	1	-3
CC[C@]12c3[nH]c4cc(CCC(=O)N(C)C)ccc4c3CCN1C(=O)[C@@H](CC(=O)NCc1cccc(C(F)(F)F)c1)C[C@@H]2C(=O)N1CCN(C(=O)c2ccco2)CC1	/	-8	-1	4	89	53*	3	3
COc1ccc(-c2cc(=O)oc3c(C)c(OC(=O)c4cccs4)ccc23)cc1	3	0	1	1	94	60*	3	-9
COc1ccc(-c2ccc(C#N)c(SCC(=O)Nc3sc4c(c3C#N)CCC4)n2)cc1OC	13	0	-2	2	97	61*	-3	-4
CCOc1ccc(NC(=O)Cn2cncc2-c2ccc([N+](=O)[O-])cc2)cc1	17	4	1	-11	96	35	/	/
